We go through 22 molecules from ChEMBL document CHEMBL1128394, “Hydroxamic acids as potent inhibitors of endothelin-converting enzyme from human bronchiolar smooth muscle” (J Med Chem, 1995).

Assay [1] concerns the target T1, Endothelin-converting enzyme 1 (Homo sapiens, UniProt P42892).
T1 sequence (P42892 whole entry): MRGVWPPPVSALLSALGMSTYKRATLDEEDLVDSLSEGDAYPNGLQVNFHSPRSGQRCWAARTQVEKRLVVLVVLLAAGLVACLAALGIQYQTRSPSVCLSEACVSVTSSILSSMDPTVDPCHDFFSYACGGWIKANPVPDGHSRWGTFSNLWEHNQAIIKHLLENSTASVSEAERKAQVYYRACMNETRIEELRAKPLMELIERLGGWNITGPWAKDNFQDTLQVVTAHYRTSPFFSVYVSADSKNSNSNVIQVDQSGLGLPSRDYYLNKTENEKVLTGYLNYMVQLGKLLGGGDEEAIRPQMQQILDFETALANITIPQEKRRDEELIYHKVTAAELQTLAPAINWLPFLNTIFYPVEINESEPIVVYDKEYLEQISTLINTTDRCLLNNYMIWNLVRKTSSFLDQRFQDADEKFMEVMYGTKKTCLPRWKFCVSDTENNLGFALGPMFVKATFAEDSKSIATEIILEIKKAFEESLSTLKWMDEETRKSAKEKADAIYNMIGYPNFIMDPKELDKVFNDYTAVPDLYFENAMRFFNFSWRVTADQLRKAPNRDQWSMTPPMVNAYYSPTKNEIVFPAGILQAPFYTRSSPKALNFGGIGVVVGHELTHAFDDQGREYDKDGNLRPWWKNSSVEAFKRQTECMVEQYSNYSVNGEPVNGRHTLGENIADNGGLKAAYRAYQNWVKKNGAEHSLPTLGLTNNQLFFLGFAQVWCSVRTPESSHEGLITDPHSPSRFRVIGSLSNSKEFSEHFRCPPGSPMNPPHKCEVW
Description: Inhibitory activity against human bronchiolar smooth muscle Endothelin-converting enzyme 1. In kind it is tissue-based, Muscle tissue. The gist of the method: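 Enzyme purified from cultured human bronchiolar smooth muscle cell membranes (octyl glucoside solubilization, ion exchange, gel filtration). Preincubated 30 min at 37 °C with inhibitor (in DMSO), then 3 μM human big ET-1 (final) added. Run 4–5 h at 37 °C in 50 mM Na-MOPS pH 7.2, 150 mM NaCl, 30 μM CaCl2, amastatin, PMSF. Stopped with EDTA. ET-1 quantified by reverse-phase HPLC with fluorescence.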

In assay [2] the target is T2, Neprilysin (Oryctolagus cuniculus, UniProt P08049).
T2 sequence (P08049 whole entry): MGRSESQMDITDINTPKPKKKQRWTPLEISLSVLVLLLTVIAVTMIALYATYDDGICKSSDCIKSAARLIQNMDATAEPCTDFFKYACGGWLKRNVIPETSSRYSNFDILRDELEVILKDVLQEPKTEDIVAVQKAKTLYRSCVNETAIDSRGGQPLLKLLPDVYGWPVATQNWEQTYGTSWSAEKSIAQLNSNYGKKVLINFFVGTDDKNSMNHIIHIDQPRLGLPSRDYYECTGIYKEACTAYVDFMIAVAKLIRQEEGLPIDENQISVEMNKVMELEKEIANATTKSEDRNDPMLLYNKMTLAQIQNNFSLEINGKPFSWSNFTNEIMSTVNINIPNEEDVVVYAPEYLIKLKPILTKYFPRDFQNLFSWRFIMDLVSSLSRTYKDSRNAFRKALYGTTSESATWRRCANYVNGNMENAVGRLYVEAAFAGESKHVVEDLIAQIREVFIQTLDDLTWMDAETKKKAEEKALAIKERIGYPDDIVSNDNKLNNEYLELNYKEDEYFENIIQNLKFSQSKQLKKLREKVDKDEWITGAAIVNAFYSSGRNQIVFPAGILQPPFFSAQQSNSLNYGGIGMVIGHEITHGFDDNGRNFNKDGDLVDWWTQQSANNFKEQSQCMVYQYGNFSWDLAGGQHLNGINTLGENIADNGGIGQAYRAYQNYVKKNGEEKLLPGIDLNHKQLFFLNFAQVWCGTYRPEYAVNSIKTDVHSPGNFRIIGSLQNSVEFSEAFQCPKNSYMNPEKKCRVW
As to the kind of experiment: Inhibitory activity against Leu-enkeph of Neutral endopeptidase. The method, boiled down:
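Soluble rabbit kidney neutral endopeptidase preincubated 15 min with inhibitor. Tritiated [Leu]enkephalin as substrate. Reaction ran 10 min at 20 °C in 50 mM Tris-Cl pH 7.5.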

Assay [3] has as its target T2, Neprilysin. Description: Inhibitory activity against big ET-1 of Neutral endopeptidase. The method, boiled down: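 Soluble rabbit kidney neutral endopeptidase, run under the same conditions as the ECE assay: 30 min inhibitor preincubation at 37 °C, 3 μM human big ET-1, 4–5 h at 37 °C, pH 7.2 Na-MOPS buffer with NaCl and CaCl2. ET-1 formed was measured by reverse-phase HPLC with fluorescence detection. IC50 by least-squares curve fit.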

The next assay deals with T3, Thermolysin (Bacillus thermoproteolyticus, UniProt P00800).
T3 sequence (P00800 whole entry): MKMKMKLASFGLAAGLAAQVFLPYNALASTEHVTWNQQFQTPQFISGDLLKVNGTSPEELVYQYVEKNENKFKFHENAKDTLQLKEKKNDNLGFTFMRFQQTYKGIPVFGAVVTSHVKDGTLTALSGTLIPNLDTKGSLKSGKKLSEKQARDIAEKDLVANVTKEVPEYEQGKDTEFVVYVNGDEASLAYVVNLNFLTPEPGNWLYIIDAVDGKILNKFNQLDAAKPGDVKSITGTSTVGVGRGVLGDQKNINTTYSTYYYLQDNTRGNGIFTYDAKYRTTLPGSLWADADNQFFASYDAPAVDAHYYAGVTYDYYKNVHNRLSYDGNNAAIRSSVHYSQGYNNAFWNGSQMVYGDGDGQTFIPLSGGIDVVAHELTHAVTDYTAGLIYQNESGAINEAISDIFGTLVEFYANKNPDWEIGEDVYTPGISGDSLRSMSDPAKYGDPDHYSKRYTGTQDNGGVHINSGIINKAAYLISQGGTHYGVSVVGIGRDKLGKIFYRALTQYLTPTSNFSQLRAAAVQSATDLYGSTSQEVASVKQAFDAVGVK
Description: Inhibitory activity against thermolysin with 0.5 uM [Leu5]-enkephalin (NEN). The gist of the method: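 Thermolysin preincubated 15 min with inhibitor. Substrate 0.5 μM [3,5-3H-Tyr1][Leu]enkephalin. Reaction ran 10 min at 20 °C in 50 mM Tris-Cl pH 7.5.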

pIC50: −log10 of the molar value. Where “and” joins values, the source holds several entries; their conditions need not be identical. Identical values can stand only once. Residues, ends and D or L forms follow the SMILES beside them. *: point of attachment. Cbz = O=C(OCc1ccccc1)*; NHOH = ON*

With `CC(C)C(CC(=O)NO)C(=O)NC(Cc1c[nH]c2ccccc12)C(=O)O` (stereo not given), the pIC50 (commonly the IC50 on a negative log10 scale, so that one unit is a factor of ten) was 7.77 and 7.40 in assay [1]; 8.30 and 7.74 against Neprilysin [2]; 7.52 and 7.40 against Neprilysin [3]; 5.70 against Thermolysin.

Take `CC(C)C(C(=O)NO)C(=O)NC(Cc1c[nH]c2ccccc12)C(N)=O` (stereo not given): the negative logarithm of the IC50 (pIC50) in assay [1] was 8.92; on Neprilysin [2] it was 8.70; at Neprilysin [3] it was 8.52; at Thermolysin, 8.05.

As for `CC(C)CC(C(=O)NO)C(=O)NC(Cc1c[nH]c2ccccc12)C(=O)O` (stereo not given), the negative-log IC50 (pIC50) was 9.60 in assay [1], 10.52 at Neprilysin [2], 10.15 at Neprilysin [3] and 8.30 against Thermolysin.

For the molecule `CC(C)C(C(=O)NO)C(=O)NC(Cc1c[nH]c2ccccc12)C(=O)O` (stereo not given), the pIC50 in assay [1] is 9.70; on Neprilysin [2] it was 9.40; at Neprilysin [3] it was 10.52; on Thermolysin it was 8.30.

As for `CC(C)C(CC(=O)NO)C(=O)NC(CC(N)=O)C(N)=O` (stereo not given), in assay [1], the pIC50 was 5.52.

For `CC(C)C(CC(=O)NO)C(=O)NC(CC(N)=O)C(=O)O` (stereo not given), the pIC50 in assay [1] was 6.82; against Neprilysin [2], 6.77; on Neprilysin [3], 6.12.

Consider `CC(C)CC(C(=O)NOCc1ccccc1)C(=O)NC(Cc1c[nH]c2ccccc12)C(N)=O` (stereo not given), for which the pIC50 in assay [1] is 5.00.

Consider `CC(C)C(CNO)C(=O)NC(Cc1c[nH]c2ccccc12)C(=O)O` (stereo not given), for which the pIC50 in assay [1] was 6.30; at Neprilysin [2] it was 6.02; against Neprilysin [3], 6.00.

On to `CC(C)C[C@H](NC(=O)[C@@H]1CCCN1C(=O)OCc1ccccc1)C(=O)NCC(=O)NO` (Cbz-Pro-Leu-Gly-{NHOH}), for which the pIC50 in assay [1] was 4.48; at Neprilysin [3], 5.64.

With `CC(C)CC(C(=O)NO)C(=O)NC(Cc1c[nH]c2ccccc12)C(N)=O` (stereo not given), the pIC50 was 8.32 in assay [1], 8.70 at Neprilysin [2], 8.15 on Neprilysin [3] and 8.70 on Thermolysin.

The molecule `O=C(O)CNC(=O)C(CS)Cc1ccccc1` (stereo not given) [THIORPHAN] showed a negative logarithm of the IC50 (pIC50) in assay [1] of 8.10.

For the molecule `C[C@H](NC(=O)[C@@H](CC(=O)NO)Cc1ccccc1)C(=O)O` [KELATORPHAN], the pIC50 in assay [1] was 8.10; against Neprilysin [2], 9.00; against Neprilysin [3] it was 8.10; on Thermolysin it was 8.52.

With `CCCCC[C@H](CC(=O)NO)C(=O)N[C@H](C(=O)N1CCC[C@H]1CO)C(C)C` [ACTINONIN], the negative-log IC50 (pIC50) in assay [1] is 5.40; against Neprilysin [3] it was 5.09.

For `CC(C)C(C(=O)NO)C(=O)NC(CC(N)=O)C(=O)O` (stereo not given), the pIC50 in assay [1] is 8.52; against Neprilysin [2], 9.00; on Neprilysin [3] it was 7.70.

As for `CC(C)C(CC(=O)NO)C(=O)NCCC(=O)O` (stereo not given), the pIC50 in assay [1] is 6.72; on Neprilysin [2] it was 7.52; on Neprilysin [3], 6.57.

As to `CC(C)C(C(=O)NO)C(=O)NCCC(=O)O` (stereo not given), the pIC50 is 11.00 in assay [1], 8.70 against Neprilysin [2], 9.00 against Neprilysin [3] and 5.72 at Thermolysin.

In assay [1], `CC(C)C(CC(=O)NOCc1ccccc1)C(=O)NC(CC(N)=O)C(N)=O` (stereo not given) had a pIC50 below 5.00.

With `CC(C)C(CC(N)=O)C(=O)NCCC(=O)O` (stereo not given), the pIC50 in assay [1] is 5.19.

In assay [1], `O=C(O)CCNC(=O)CC(=O)NO` showed a pIC50 of 5.52.

For `CC(C)C[C@H](C(=O)NO)C(=O)N[C@@H](C)C(=O)NCC(N)=O`, the pIC50 was 7.96 in assay [1], 8.70 at Neprilysin [2], 7.40 against Neprilysin [3] and 6.76 at Thermolysin.

In the case of `CC(C)C[C@H](NP(=O)(O)O[C@@H]1O[C@@H](C)[C@H](O)[C@@H](O)[C@H]1O)C(=O)N[C@@H](Cc1c[nH]c2ccccc12)C(=O)O` [PHOSPHORAMIDON], the pIC50 was 8.22 at Neprilysin [2], 8.70 against Neprilysin [3] and 7.48 on Thermolysin.

As to `CC(C)C(C(=O)NO)C(=O)NCC(=O)O` (stereo not given), the pIC50 in assay [1] was 8.17; against Neprilysin [2] it was 8.52; at Neprilysin [3] it was 8.10.
